# In ChEMBL document CHEMBL1921743, “Design, synthesis, biophysical and biological studies of trisubstituted naphthalimides as G-quadruplex ligands” (Bioorg Med Chem, 2011):
# pIC50: −log10 of the molar value. Calls of active or inactive are those of the source. No cut-off for these calls is given here.
# Legend:
# Nucleic Acid [1] = assay: Binding affinity to human telomeric AGGG(TTAGGG)3 quadruplex assessed as fluorescence quenching at 10 uM after 3 mins by fluorescence titration method; type: nucleic-acid assay
# Outline: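 Ligand held at 10 µM (final 2% DMSO) in K-phosphate/70 mM KCl buffer, pH 7.0, 25 °C, titrated with 100–160 µM annealed quadruplex in 5–10 µL additions, ≥3 min equilibration each. Emission recorded 400–600 nm. Fraction free ligand from the change in emission maximum, plotted against quadruplex concentration and fitted for Kb and n; ≥3 experiments.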
# Nucleic Acid [2] = assay: Binding affinity to human telomeric AGGG(TTAGGG)3 quadruplex in first binding event at 480 to 640 uM every 300 to 400 secs at pH 7 by isothermal titration calorimetry analysis; type: nucleic-acid assay
# Outline: (§1)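 Isothermal titration calorimetry at 25 °C, pH 7.0 (20 mM K phosphate, 70 mM KCl, 0.1 mM EDTA). Quadruplex annealed 90 °C for 5 min, slow-cooled, held 24 h at 4 °C, used at 30–40 µM. Ligand 480–640 µM, 5–10 µL injections every 300/400 s, 25–50 injections. First injection discarded; dilution heat subtracted; multiple-sites fit gives Kb for each sequential event.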
# Nucleic Acid [3] = assay: Binding affinity to human telomeric AGGG(TTAGGG)3 quadruplex in second binding event at 480 to 640 uM every 300 to 400 secs at pH 7 by isothermal titration calorimetry method; type: nucleic-acid assay; outline: as §1
# Nucleic Acid [4] = assay: Binding affinity to satellite DNA by UV titration method method; type: nucleic-acid assay
# Nucleic Acid [5] = assay: Binding affinity to duplex DNA d(CGCGAATTCGCG)2 duplex at pH 7 by isothermal titration calorimetry method; type: nucleic-acid assay
# Outline: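 ITC at 298 K. Ligand dissolved in the DNA buffer (20 mM potassium phosphate, 70 mM KCl, 0.1 mM EDTA, pH 7.0). 480–640 µM ligand injected in 5–10 µL aliquots into 30–40 µM annealed duplex every 300 or 400 s, 25–50 injections, stirring 150 rpm. Heats corrected for ligand dilution; isotherms fitted for Kb, ΔH and n.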
# Nucleic Acid [6] = assay: Binding affinity to human telomeric AGGG(TTAGGG)3 quadruplex after 4 secs by circular dichroism spectroscopy analysis; type: nucleic-acid assay
# Nucleic Acid [7] = assay: Binding affinity to human telomeric AGGG(TTAGGG)3 quadruplex assessed as melting temperature at 1:1 compound to DNA ratio at pH 7 by UV-visible spectrophotometer analysis; type: nucleic-acid assay
# Outline: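 UV melting of 25 µM annealed quadruplex alone or with ligand at 1:1 or 2:1 ligand/DNA, pH 7.0 K-phosphate/KCl buffer. Absorbance at 295 nm, 20–85 °C, heating at 0.5 °C/min, 1 mm path. Tm taken as mean ± SD of at least three runs.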
# [8] = target: Telomerase reverse transcriptase (Homo sapiens) (UniProt O14746); assay: Inhibition of telomerase in human A549 cells after 72 hrs by ELISA based TRAP assay; type: cell-based
# Chain of Telomerase reverse transcriptase (Homo sapiens) (O14746 whole entry): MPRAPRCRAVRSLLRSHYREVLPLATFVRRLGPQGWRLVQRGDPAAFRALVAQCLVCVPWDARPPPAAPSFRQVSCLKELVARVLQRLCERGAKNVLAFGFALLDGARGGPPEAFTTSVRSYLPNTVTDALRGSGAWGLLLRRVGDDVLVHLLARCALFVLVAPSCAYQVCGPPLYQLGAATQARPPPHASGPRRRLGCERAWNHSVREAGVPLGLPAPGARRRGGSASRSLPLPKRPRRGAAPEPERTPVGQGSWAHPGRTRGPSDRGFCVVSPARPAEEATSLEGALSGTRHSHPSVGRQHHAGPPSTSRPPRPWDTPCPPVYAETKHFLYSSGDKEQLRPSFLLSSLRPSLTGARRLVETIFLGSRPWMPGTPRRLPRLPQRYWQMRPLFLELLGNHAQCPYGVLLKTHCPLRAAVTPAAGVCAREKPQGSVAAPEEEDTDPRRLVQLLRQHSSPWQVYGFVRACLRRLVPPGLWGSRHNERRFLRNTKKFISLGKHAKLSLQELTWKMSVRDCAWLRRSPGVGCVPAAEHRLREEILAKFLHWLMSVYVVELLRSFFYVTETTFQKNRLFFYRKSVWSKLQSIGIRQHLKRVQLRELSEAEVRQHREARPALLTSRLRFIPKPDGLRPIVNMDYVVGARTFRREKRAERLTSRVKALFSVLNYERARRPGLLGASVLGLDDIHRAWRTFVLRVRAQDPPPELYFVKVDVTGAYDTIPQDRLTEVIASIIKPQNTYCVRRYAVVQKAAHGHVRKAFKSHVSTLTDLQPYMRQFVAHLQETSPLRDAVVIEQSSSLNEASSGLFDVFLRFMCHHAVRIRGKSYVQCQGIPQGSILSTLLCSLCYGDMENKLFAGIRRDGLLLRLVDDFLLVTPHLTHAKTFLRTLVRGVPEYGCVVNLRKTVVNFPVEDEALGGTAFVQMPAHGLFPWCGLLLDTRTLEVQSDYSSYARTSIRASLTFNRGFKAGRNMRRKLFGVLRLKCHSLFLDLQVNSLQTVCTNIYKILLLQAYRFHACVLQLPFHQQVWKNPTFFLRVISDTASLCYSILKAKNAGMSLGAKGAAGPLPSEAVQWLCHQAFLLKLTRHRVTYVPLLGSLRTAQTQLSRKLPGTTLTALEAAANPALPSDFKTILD
# Outline: (§2)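 A549 cells exposed to compound at several concentrations for 72 h. Extracts (1–3 × 10^5 cell equivalents) run in a TRAP PCR-ELISA: P1-TS extension 20 min at 25 °C, then 30 PCR cycles, with an internal standard. Telomerase activity comes from elongation products; Taq activity from internal-standard amplification. Heat-inactivated extract serves as negative control. Triplicates, mean ± SEM, paired t-test.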
# [9] = target: Telomerase reverse transcriptase (Homo sapiens) (UniProt O14746); assay: Inhibition of telomerase in human A549 cells at 5 uM after 72 hrs by ELISA based TRAP assay; type: cell-based; outline: as §2
# M14 = assay: Cytotoxicity against human M14 cells after 5 days by MTT assay; type: functional, cell-based; details: for pIC50: M14, 120 h
# Outline: (§3)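 Cells kept in RPMI-1640 with 10% FCS, 2 mM glutamine and gentamycin, 37 °C, 5% CO2. Seeded at 1000–3000/well, attached 24 h, then given 0.1–100 µM drug for 5 days; 0.2% DMSO controls. MTT added for 4 h, formazan dissolved in acidified isopropanol, A570 read. Eight replicates per point. IC50 read graphically from growth curves; mean ± SD of three experiments.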
# A549 = assay: Cytotoxicity against human A549 cells after 5 days by MTT assay; type: functional, cell-based; details: for pIC50: A549, 120 h; outline: as §3
# NIH3T3 [10] = assay: Cytotoxicity against mouse NIH/3T3 cells assessed as growth inhibition at 0.1 to 100 uM after 5 days by MTT assay; type: cell-based; details: nih3t3, 120 h
# Outline: (§4)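 Mouse embryo fibroblasts grown with bovine calf serum in place of fetal serum. Plated at 1000–3000/well, attached 24 h, then exposed to 0.1–100 µM drug at 37 °C for 5 days alongside 0.2% DMSO controls. MTT for 4 h, acidified isopropanol, A570 read. Eight replicates per point; IC50 taken graphically, mean ± SD of three experiments.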
# [11] = target: DNA polymerase I, thermostable (Thermus aquaticus) (UniProt P19821); assay: Inhibition of Thermus aquaticus taq polymerase at 0.1 to 50 uM after 72 hrs by ELISA based TRAP assay; outline: as §2
# Chain of DNA polymerase I, thermostable (Thermus aquaticus) (P19821 whole entry): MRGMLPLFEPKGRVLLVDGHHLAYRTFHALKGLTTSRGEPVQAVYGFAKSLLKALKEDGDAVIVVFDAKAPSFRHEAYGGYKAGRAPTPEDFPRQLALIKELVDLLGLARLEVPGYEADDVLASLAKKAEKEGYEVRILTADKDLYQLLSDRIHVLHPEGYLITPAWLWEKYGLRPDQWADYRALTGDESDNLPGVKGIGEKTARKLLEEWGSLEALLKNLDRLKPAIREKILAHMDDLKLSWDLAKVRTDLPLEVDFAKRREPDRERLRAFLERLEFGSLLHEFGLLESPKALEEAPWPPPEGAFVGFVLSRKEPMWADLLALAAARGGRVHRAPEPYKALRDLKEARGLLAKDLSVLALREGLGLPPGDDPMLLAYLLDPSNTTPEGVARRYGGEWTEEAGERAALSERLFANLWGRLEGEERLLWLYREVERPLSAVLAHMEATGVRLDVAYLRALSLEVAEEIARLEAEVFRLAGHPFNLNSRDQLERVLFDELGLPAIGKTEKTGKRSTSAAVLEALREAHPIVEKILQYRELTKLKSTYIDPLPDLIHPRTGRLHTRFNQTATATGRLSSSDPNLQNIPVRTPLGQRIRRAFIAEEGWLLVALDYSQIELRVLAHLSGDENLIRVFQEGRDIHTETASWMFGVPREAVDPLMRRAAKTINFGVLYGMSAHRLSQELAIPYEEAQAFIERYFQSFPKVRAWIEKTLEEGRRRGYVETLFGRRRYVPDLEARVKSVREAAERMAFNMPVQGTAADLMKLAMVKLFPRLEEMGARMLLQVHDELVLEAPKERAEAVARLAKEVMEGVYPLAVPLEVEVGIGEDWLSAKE
# NIH3T3 [12] = assay: Cytotoxicity against mouse NIH/3T3 cells after 5 days by MTT assay; type: cell-based; details: NIH3T3, 120 h; outline: as §4
# [13] = target: Telomerase reverse transcriptase (Homo sapiens) (UniProt O14746); assay: Inhibition of telomerase in human A549 cells at 0.05 to 100 uM after 72 hrs by ELISA based TRAP assay; type: cell-based; outline: as §2
# [14] = target: DNA polymerase I, thermostable (Thermus aquaticus) (UniProt P19821); assay: Inhibition of Thermus aquaticus taq polymerase at 0.5 to 100 uM after 72 hrs by ELISA based TRAP assay; outline: as §2
# [15] = target: DNA polymerase I, thermostable (Thermus aquaticus) (UniProt P19821); assay: Inhibition of Thermus aquaticus taq polymerase at 10 to 100 uM after 72 hrs by ELISA based TRAP assay; outline: as §2
SMILES,Kb (Nucleic Acid [1]),Kb (Nucleic Acid [2]),Activity (Nucleic Acid [6]),Tm (Nucleic Acid [7]),inhibition [8],growth inhibition (GI) (M14),pIC50 (M14),growth inhibition (GI) (A549),pIC50 (A549),further results
O=C(CCN1CCCC1)Nc1cc2c3c(cc(NC(=O)CCN4CCCC4)cc3c1)C(=O)N(CCCN1CCCC1)C2=O,30 ×10⁵ /M,2 ×10⁷ /M,Active,60 °C,Dose-dependent effect,Dose-dependent effect,5.82,Dose-dependent effect,5.28,Kb (Nucleic Acid [3]): 5 ×10⁵ /M; Activity (Nucleic Acid [4]): inactive; Kb (Nucleic Acid [5]): 5 ×10⁵ /M; inhibition [9]: 50%; Activity (NIH3T3 [10]): Non-toxic; inhibition [11]: inactive
O=C(CCN1CCCC1)Nc1cc2c3c(cc(NC(=O)CCN4CCCC4)cc3c1)C(=O)N(CCN1CCCC1)C2=O,12 ×10⁵ /M,,,,,,,,,
O=C(CCN1CCCC1)Nc1cc2c3c(cc(NC(=O)CCN4CCCC4)cc3c1)C(=O)N(CCCN1CCN(C(=O)CCN3CCCC3)CC1)C2=O,9 ×10⁵ /M,,,,,,,,,
O=C(CCN1CCCC1)Nc1cc2c3c(cc(NC(=O)CCN4CCCC4)cc3c1)C(=O)N(CCN1CCN(C(=O)CCN3CCCC3)CC1)C2=O,7 ×10⁵ /M,,,,,,,,,
O=C(CCN1CCCC1)Nc1cc2c3c(cc(NC(=O)CCN4CCCC4)cc3c1)C(=O)N(CCCN1CCOCC1)C2=O,10 ×10⁵ /M,4 ×10⁵ /M,Active,60 °C,Dose-dependent effect,Dose-dependent effect,4.46,Dose-dependent effect,4.39,pIC50 (NIH3T3 [12]): 5.34; inhibition [13]: Active; inhibition [14]: Active
O=C(CCN1CCCC1)Nc1cc2c3c(cc(NC(=O)CCN4CCCC4)cc3c1)C(=O)N(CCN1CCCCC1)C2=O,9 ×10⁵ /M,,,,,,,,,
CN(C)CCN1C(=O)c2cc(NC(=O)CCN3CCCC3)cc3cc(NC(=O)CCN4CCCC4)cc(c23)C1=O,6 ×10⁵ /M,,,,,,,,,
O=C(CCN1CCCC1)Nc1cc2c3c(cc(NC(=O)CCN4CCCC4)cc3c1)C(=O)N(CCCN1CCCCC1)C2=O,24 ×10⁵ /M,5 ×10⁷ /M,Active,60 °C,Dose-dependent effect,Dose-dependent effect,5.10,Dose-dependent effect,5.00,Kb (Nucleic Acid [3]): 6 ×10⁵ /M; Activity (Nucleic Acid [4]): inactive; inhibition [9]: 26%; inhibition [15]: Active; pIC50 (NIH3T3 [12]): 4.36
